Source: ChEMBL document CHEMBL1133591, “Potent derivatives of glucagon-like peptide-1 with pharmacokinetic properties suitable for once daily administration” (J Med Chem, 2000)
pEC50: −log10 of the molar value. Numbered stars: 1 amine (or outer) side, 2 acyl side, 3 side chain; on linkers, the order of the positions; unused ones are H or OH. Side chains are listed from the residue outwards. Peptide text beside a SMILES is read from it. * marks the point of attachment. ξ: configuration not given here. Desaminohistidyl = O=C(CCc1c[nH]cn1)*; X2 = CCCCCCCCCCCCCC(CCCCC(=O)*)C(=O)O; ξγGlu = O=C(O)C(CCC(=O)[*:2])N[*:1]; Palmitoyl = CCCCCCCCCCCCCCCC(=O)*

Assays:
[1] = Plasma half life was determined in pigs; type: ADME, organism-based, Sus scrofa; settings: pig
Method in brief: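 Landrace × Duroc × Yorkshire pigs, 25–50 kg, two per compound; single sc dose, 0.5 nmol/kg for analogues, 15 nmol/kg for GLP-1. Jugular catheter blood at 0–72 h, extra early samples for GLP-1; EDTA/aprotinin/bacitracin-stabilized plasma. Unextracted plasma assayed by N-terminal-specific GLP-1 radioimmunoassay against spiked pig-plasma calibrators; half-life calculated per pig, reported as mean ± SD.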

[2] = biological target: Glucagon-like peptide 1 receptor (Homo sapiens, UniProt P43220); test: Potency measured using recombinant human GLP-1 receptor expressed in Baby Hamster Kidney (BHK)cells; type: cell-based
Chain of Glucagon-like peptide 1 receptor (P43220 whole entry): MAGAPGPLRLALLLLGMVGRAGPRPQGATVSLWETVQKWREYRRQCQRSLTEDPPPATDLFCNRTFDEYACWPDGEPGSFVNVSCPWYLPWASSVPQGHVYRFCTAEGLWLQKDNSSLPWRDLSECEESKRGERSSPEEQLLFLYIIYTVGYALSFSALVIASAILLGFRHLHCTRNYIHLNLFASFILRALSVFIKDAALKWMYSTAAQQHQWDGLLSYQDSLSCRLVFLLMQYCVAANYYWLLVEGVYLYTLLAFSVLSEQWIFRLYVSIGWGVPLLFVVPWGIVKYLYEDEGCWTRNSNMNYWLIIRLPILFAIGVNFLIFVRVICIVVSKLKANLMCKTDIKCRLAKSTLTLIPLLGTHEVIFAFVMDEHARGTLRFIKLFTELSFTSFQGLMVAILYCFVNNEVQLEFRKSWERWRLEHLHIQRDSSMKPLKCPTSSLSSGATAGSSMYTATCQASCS

Compound | half-life [1] [h] | pEC50 [2]
CCCCCCCCCCCCCCCC(=O)NC(CCC(=O)NCCCC[C@H](NC(=O)CNC(=O)[C@H](CCC(=O)O)NC(=O)[C@H](CC(C)C)NC(=O)[C@H](Cc1ccc(O)cc1)NC(=O)[C@H](CO)NC(=O)[C@H](CO)NC(=O)[C@@H](NC(=O)[C@H](CC(=O)O)NC(=O)[C@H](CO)NC(=O)[C@@H](NC(=O)[C@H](Cc1ccccc1)NC(=O)[C@@H](NC(=O)CNC(=O)[C@H](CCC(=O)O)NC(=O)[C@H](C)NC(=O)[C@@H](N)Cc1c[nH]cn1)[C@@H](C)O)[C@@H](C)O)C(C)C)C(=O)N[C@@H](C)C(=O)N[C@@H](C)C(=O)N[C@@H](CCCN=C(N)N)C(=O)N[C@@H](CCC(=O)O)C(=O)N[C@@H](Cc1ccccc1)C(=O)N[C@H](C(=O)N[C@@H](C)C(=O)N[C@@H](Cc1c[nH]c2ccccc12)C(=O)N[C@@H](CC(C)C)C(=O)N[C@H](C(=O)N[C@@H](CCCN=C(N)N)C(=O)NCC(=O)N[C@@H](CCCN=C(N)N)C(=O)NCC(=O)O)C(C)C)[C@@H](C)CC)C(=O)O (stereo partly specified) (H-HAEGTFTSDVSSYLEGK([ξγGlu-Palmitoyl])AAREFIAWLVRGRG-OH) | 20 | 10.52
CCCCCCCCCCCCCCCC(=O)N[C@@H](CCC(=O)NCCCC[C@H](NC(=O)[C@H](C)NC(=O)[C@H](C)NC(=O)[C@H](CCC(N)=O)NC(=O)CNC(=O)[C@H](CCC(=O)O)NC(=O)[C@H](CC(C)C)NC(=O)[C@H](Cc1ccc(O)cc1)NC(=O)[C@H](CO)NC(=O)[C@H](CO)NC(=O)[C@@H](NC(=O)[C@H](CC(=O)O)NC(=O)[C@H](CO)NC(=O)[C@@H](NC(=O)[C@H](Cc1ccccc1)NC(=O)[C@@H](NC(=O)CNC(=O)[C@H](CCC(=O)O)NC(=O)[C@H](C)NC(=O)[C@@H](N)Cc1cnc[nH]1)[C@@H](C)O)[C@@H](C)O)C(C)C)C(=O)N[C@@H](CCC(=O)O)C(=O)N[C@@H](Cc1ccccc1)C(=O)N[C@H](C(=O)N[C@@H](C)C(=O)N[C@@H](Cc1c[nH]c2ccccc12)C(=O)N[C@@H](CC(C)C)C(=O)N[C@H](C(=O)N[C@@H](CCCNC(=N)N)C(=O)NCC(=O)N[C@@H](CCCNC(=N)N)C(=O)NCC(=O)O)C(C)C)[C@@H](C)CC)C(=O)O | 14 | 
CCCCCCCCCCCC(=O)NC(CCC(=O)NCCCC[C@H](NC(=O)[C@H](C)NC(=O)[C@H](C)NC(=O)[C@H](CCC(N)=O)NC(=O)CNC(=O)[C@H](CCC(=O)O)NC(=O)[C@H](CC(C)C)NC(=O)[C@H](Cc1ccc(O)cc1)NC(=O)[C@H](CO)NC(=O)[C@H](CO)NC(=O)[C@@H](NC(=O)[C@H](CC(=O)O)NC(=O)[C@H](CO)NC(=O)[C@@H](NC(=O)[C@H](Cc1ccccc1)NC(=O)[C@@H](NC(=O)CNC(=O)[C@H](CCC(=O)O)NC(=O)[C@H](C)NC(=O)[C@@H](N)Cc1c[nH]cn1)[C@@H](C)O)[C@@H](C)O)C(C)C)C(=O)N[C@@H](CCC(=O)O)C(=O)N[C@@H](Cc1ccccc1)C(=O)N[C@H](C(=O)N[C@@H](C)C(=O)N[C@@H](Cc1c[nH]c2ccccc12)C(=O)N[C@@H](CC(C)C)C(=O)N[C@H](C(=O)N[C@@H](CCCN=C(N)N)C(=O)NCC(=O)N[C@@H](CCCN=C(N)N)C(=O)NCC(=O)O)C(C)C)[C@@H](C)CC)C(=O)O (stereo partly specified) | 15 | 
CCCCCCCCCCCCCCCC(=O)NCCCC(=O)NCCCC[C@H](NC(=O)[C@H](C)NC(=O)[C@H](C)NC(=O)[C@H](CCC(N)=O)NC(=O)CNC(=O)[C@H](CCC(=O)O)NC(=O)[C@H](CC(C)C)NC(=O)[C@H](Cc1ccc(O)cc1)NC(=O)[C@H](CO)NC(=O)[C@H](CO)NC(=O)[C@@H](NC(=O)[C@H](CC(=O)O)NC(=O)[C@H](CO)NC(=O)[C@@H](NC(=O)[C@H](Cc1ccccc1)NC(=O)[C@@H](NC(=O)CNC(=O)[C@H](CCC(=O)O)NC(=O)[C@H](C)NC(=O)[C@@H](N)Cc1c[nH]cn1)[C@@H](C)O)[C@@H](C)O)C(C)C)C(=O)N[C@@H](CCC(=O)O)C(=O)N[C@@H](Cc1ccccc1)C(=O)N[C@H](C(=O)N[C@@H](C)C(=O)N[C@@H](Cc1c[nH]c2ccccc12)C(=O)N[C@@H](CC(C)C)C(=O)N[C@H](C(=O)N[C@@H](CCCN=C(N)N)C(=O)NCC(=O)N[C@@H](CCCN=C(N)N)C(=O)NCC(=O)O)C(C)C)[C@@H](C)CC | 31 | 
CCCCCCCCCCCCCCCC(=O)NCCC(=O)NCCCC[C@H](NC(=O)[C@H](C)NC(=O)[C@H](C)NC(=O)[C@H](CCC(N)=O)NC(=O)CNC(=O)[C@H](CCC(=O)O)NC(=O)[C@H](CC(C)C)NC(=O)[C@H](Cc1ccc(O)cc1)NC(=O)[C@H](CO)NC(=O)[C@H](CO)NC(=O)[C@@H](NC(=O)[C@H](CC(=O)O)NC(=O)[C@H](CO)NC(=O)[C@@H](NC(=O)[C@H](Cc1ccccc1)NC(=O)[C@@H](NC(=O)CNC(=O)[C@H](CCC(=O)O)NC(=O)[C@H](C)NC(=O)[C@@H](N)Cc1c[nH]cn1)[C@@H](C)O)[C@@H](C)O)C(C)C)C(=O)N[C@@H](CCC(=O)O)C(=O)N[C@@H](Cc1ccccc1)C(=O)N[C@H](C(=O)N[C@@H](C)C(=O)N[C@@H](Cc1c[nH]c2ccccc12)C(=O)N[C@@H](CC(C)C)C(=O)N[C@H](C(=O)N[C@@H](CCCN=C(N)N)C(=O)NCC(=O)N[C@@H](CCCN=C(N)N)C(=O)NCC(=O)O)C(C)C)[C@@H](C)CC | 8.8 | 
CCCCCCCCCCCCCCCC(=O)NC(CCC(=O)NCCCC[C@H](NC(=O)[C@@H](NC(=O)[C@H](CC(C)C)NC(=O)[C@H](Cc1c[nH]c2ccccc12)NC(=O)[C@H](C)NC(=O)[C@@H](NC(=O)[C@H](Cc1ccccc1)NC(=O)[C@H](CCC(=O)O)NC(=O)[C@H](CCCN=C(N)N)NC(=O)[C@H](C)NC(=O)[C@H](C)NC(=O)[C@H](CCC(N)=O)NC(=O)CNC(=O)[C@H](CCC(=O)O)NC(=O)[C@H](CC(C)C)NC(=O)[C@H](Cc1ccc(O)cc1)NC(=O)[C@H](CO)NC(=O)[C@H](CO)NC(=O)[C@@H](NC(=O)[C@H](CC(=O)O)NC(=O)[C@H](CO)NC(=O)[C@@H](NC(=O)[C@H](Cc1ccccc1)NC(=O)[C@@H](NC(=O)CNC(=O)[C@H](CCC(=O)O)NC(=O)[C@H](C)NC(=O)CCc1c[nH]cn1)[C@@H](C)O)[C@@H](C)O)C(C)C)[C@@H](C)CC)C(C)C)C(=O)NCC(=O)N[C@@H](CCCN=C(N)N)C(=O)NCC(=O)O)C(=O)O (stereo partly specified) (Desaminohistidyl-AEGTFTSDVSSYLEGQAAREFIAWLVK([ξγGlu-Palmitoyl])GRG-OH) |  | 8.63
CCCCCCCCCCCCCC(CCCCC(=O)NCCCC[C@H](NC(=O)CNC(=O)[C@H](CCCN=C(N)N)NC(=O)[C@@H](NC(=O)[C@H](CC(C)C)NC(=O)[C@H](Cc1c[nH]c2ccccc12)NC(=O)[C@H](C)NC(=O)[C@@H](NC(=O)[C@H](Cc1ccccc1)NC(=O)[C@H](CCC(=O)O)NC(=O)[C@H](CCCN=C(N)N)NC(=O)[C@H](C)NC(=O)[C@H](C)NC(=O)[C@H](CCC(N)=O)NC(=O)CNC(=O)[C@H](CCC(=O)O)NC(=O)[C@H](CC(C)C)NC(=O)[C@H](Cc1ccc(O)cc1)NC(=O)[C@H](CO)NC(=O)[C@H](CO)NC(=O)[C@@H](NC(=O)[C@H](CC(=O)O)NC(=O)[C@H](CO)NC(=O)[C@@H](NC(=O)[C@H](Cc1ccccc1)NC(=O)[C@@H](NC(=O)CNC(=O)[C@H](CCC(=O)O)NC(=O)[C@H](C)NC(=O)[C@@H](N)Cc1c[nH]cn1)[C@@H](C)O)[C@@H](C)O)C(C)C)[C@@H](C)CC)C(C)C)C(=O)NCC(=O)O)C(=O)O (stereo partly specified) (H-HAEGTFTSDVSSYLEGQAAREFIAWLVRGK(X2)G-OH) |  | 9.68

Other lines, results leading:

half-life [1] [h] | pEC50 [2] | Compound
 | 10.45 | CCCCCCCCCCCCCCCC(=O)NC(CCC(=O)NCCCC[C@H](NC(=O)[C@H](CO)NC(=O)[C@@H](NC(=O)[C@H](CC(=O)O)NC(=O)[C@H](CO)NC(=O)[C@@H](NC(=O)[C@H](Cc1ccccc1)NC(=O)[C@@H](NC(=O)CNC(=O)[C@H](CCC(=O)O)NC(=O)[C@H](C)NC(=O)[C@@H](N)Cc1c[nH]cn1)[C@@H](C)O)[C@@H](C)O)C(C)C)C(=O)N[C@@H](Cc1ccc(O)cc1)C(=O)N[C@@H](CC(C)C)C(=O)N[C@@H](CCC(=O)O)C(=O)NCC(=O)N[C@@H](CCC(N)=O)C(=O)N[C@@H](C)C(=O)N[C@@H](C)C(=O)N[C@@H](CCCN=C(N)N)C(=O)N[C@@H](CCC(=O)O)C(=O)N[C@@H](Cc1ccccc1)C(=O)N[C@H](C(=O)N[C@@H](C)C(=O)N[C@@H](Cc1c[nH]c2ccccc12)C(=O)N[C@@H](CC(C)C)C(=O)N[C@H](C(=O)N[C@@H](CCCN=C(N)N)C(=O)NCC(=O)N[C@@H](CCCN=C(N)N)C(=O)NCC(=O)O)C(C)C)[C@@H](C)CC)C(=O)O (stereo partly specified) (H-HAEGTFTSDVSK([ξγGlu-Palmitoyl])YLEGQAAREFIAWLVRGRG-OH)
 | 10.28 | CCCCCCCCCCCCCCCC(=O)NC(CCC(=O)NCCCCC(NC(=O)CNC(=O)[C@H](CCCN=C(N)N)NC(=O)CNC(=O)[C@H](CCCN=C(N)N)NC(=O)[C@@H](NC(=O)[C@H](CC(C)C)NC(=O)[C@H](Cc1c[nH]c2ccccc12)NC(=O)[C@H](C)NC(=O)[C@@H](NC(=O)[C@H](Cc1ccccc1)NC(=O)[C@H](CCC(=O)O)NC(=O)[C@H](CCCN=C(N)N)NC(=O)[C@H](C)NC(=O)[C@H](C)NC(=O)[C@H](CCC(N)=O)NC(=O)CNC(=O)[C@H](CCC(=O)O)NC(=O)[C@H](CC(C)C)NC(=O)[C@H](Cc1ccc(O)cc1)NC(=O)[C@H](CO)NC(=O)[C@H](CO)NC(=O)[C@@H](NC(=O)[C@H](CC(=O)O)NC(=O)[C@H](CO)NC(=O)[C@@H](NC(=O)[C@H](Cc1ccccc1)NC(=O)[C@@H](NC(=O)CNC(=O)[C@H](CCC(=O)O)NC(=O)[C@H](C)NC(=O)[C@@H](N)Cc1c[nH]cn1)[C@@H](C)O)[C@@H](C)O)C(C)C)[C@@H](C)CC)C(C)C)C(=O)O)C(=O)O (stereo partly specified)
 | 10.57 | CCCCCCCCCCCCCCCC(=O)NC(CCC(=O)NCCCCC(NC(=O)[C@H](CCC(=O)O)NC(=O)[C@H](CCCN=C(N)N)NC(=O)CNC(=O)[C@H](CCCN=C(N)N)NC(=O)[C@@H](NC(=O)[C@H](CC(C)C)NC(=O)[C@H](Cc1c[nH]c2ccccc12)NC(=O)[C@H](C)NC(=O)[C@@H](NC(=O)[C@H](Cc1ccccc1)NC(=O)[C@H](CCC(=O)O)NC(=O)[C@H](CCCN=C(N)N)NC(=O)[C@H](C)NC(=O)[C@H](C)NC(=O)[C@H](CCC(N)=O)NC(=O)CNC(=O)[C@H](CCC(=O)O)NC(=O)[C@H](CC(C)C)NC(=O)[C@H](Cc1ccc(O)cc1)NC(=O)[C@H](CO)NC(=O)[C@H](CO)NC(=O)[C@@H](NC(=O)[C@H](CC(=O)O)NC(=O)[C@H](CO)NC(=O)[C@@H](NC(=O)[C@H](Cc1ccccc1)NC(=O)[C@@H](NC(=O)CNC(=O)[C@H](CCC(=O)O)NC(=O)[C@H](C)NC(=O)[C@@H](N)Cc1c[nH]cn1)[C@@H](C)O)[C@@H](C)O)C(C)C)[C@@H](C)CC)C(C)C)C(=O)O)C(=O)O (stereo partly specified)
